The source made the active and inactive calls. No cut-off for these calls is given here.

From ChEMBL document CHEMBL1821702, “8,8-Dimethyldihydroberberine with improved bioavailability and oral efficacy on obese and diabetic mouse models” (Bioorg Med Chem, 2010) come the findings set out here.

In data set [1] the test system is Mus musculus. Briefly: Toxicity in C57BLKS/J-db/db mouse assessed as change in food intake at 50 mg/kg/day, po for 6 weeks. Type of data set: organism-based. More on the design: route oral. The settings on record: in vivo, 1008 h. Put shortly:
(§1)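 db/db mice (half male, half female) were dosed by oral gavage daily for 6 weeks in 0.5% microcrystalline cellulose/1.6% lactose vehicle. Body weight and food intake were recorded daily. Mice were killed after the final dose, and liver and fat depots were weighed and expressed relative to body weight.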

The subject of data set [2] is L6. Nature of the data set: Increase in intracellular AMP:ATP ratio in rat differentiated L6 myotubes after 1 hr. The class given is functional, cell-based. Put shortly:
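Differentiated L6 myotubes were serum-starved 2 h and incubated 1 h with increasing concentrations. Intracellular AMP, ADP and ATP were measured and the AMP:ATP ratio calculated, with berberine 5 µM as positive control. Three independent experiments ± SE.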

The test system of data set [3] is L6. Briefly: Increase in glucose uptake in rat differentiated L6 myotubes after 2 hrs. The class given is functional. An outline of the steps: (§2)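 Fully differentiated L6 myotubes were serum-starved 2 h, then treated with compound for 15 min to 2 h (dose series at 1 h). Glucose uptake was measured relative to DMSO control. Mean of three independent experiments ± SE.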

Data set [4] relates to Mus musculus. Nature of the data set: Antidiabetic activity in high fat diet-fed C57BL/6J mouse assessed as increase in glucose tolerance at 15 mg/kg/day, po for 4 weeks measured after 120 mins by intraperitoneal glucose tolerance test. Type of data set: functional, organism-based. Put shortly:
(§3)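 High-fat-diet (60 kcal%, 8 weeks) male C57BL/6J mice were randomized by body weight and fed glucose, then dosed orally once daily in cellulose/lactose vehicle. ipGTT was done at 4 weeks: D-glucose 2 g/kg ip, glucometer readings at 0, 15, 30, 60, 90 and 120 min. n = 5–8.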

A short description of data set [5]: Aqueous solubility of compound in distilled water. The class given is physicochemical. Put shortly:
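Excess solid was suspended in distilled water and stirred 24 h at 25 ± 0.5 °C. The suspension was filtered, and dissolved concentration was measured by HPLC.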

Data set [6] relates to L6. Briefly: Increase in glucose uptake in rat differentiated L6 myotubes at 2.5 uM after 1 hr. Type of data set: functional. Put shortly: as §2
The subject of data set [7] is Mus musculus. Briefly: Antidiabetic activity in high fat diet-fed C57BL/6J mouse assessed as alleviation of insulin resistance at 15 mg/kg/day, po for 4 weeks measured after 60 mins by insulin tolerance test. The class given is functional, organism-based. Put shortly:
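Male C57BL/6J mice were fed a 60 kcal% fat diet for 8 weeks, randomized, then gavaged daily in 0.5% microcrystalline cellulose/1.6% lactose vehicle. ITT was run at 4 weeks: 6 h fast, insulin 0.75 U/kg ip, blood glucose at 0, 15, 30, 60, 90 and 120 min. Mean ± SE, n = 5–8.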

The test system of data set [8] is L6. Nature of the data set: Increase in glucose uptake in rat differentiated L6 myotubes after 15 mins. Type of data set: functional. Put shortly:
as §2

Data set [9] can be described thus: Oral bioavailability in 12 hrs fasting Sprague-Dawley rat at 10 mg/kg. The settings on record: in vivo. Type of data set: ADME, organism-based. Put shortly: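 Male Sprague–Dawley rats were fasted 12 h and gavaged at 10 mg/kg. Blood was taken retro-orbitally into heparin tubes from pre-dose to 24 h. Plasma levels of parent and of berberine/dihydroberberine were measured by LC–MS/MS.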

Data set [10] concerns Mus musculus. Nature of the data set: Toxicity in high fat diet-fed C57BL/6J mouse assessed as change in food intake at 15 mg/kg/day, po for 6 weeks. Type of data set: organism-based. More on the design: route oral. The settings on record: in vivo, 1008 h. Put shortly:
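Male C57BL/6J mice (purchased at 6 weeks of age) fed 60 kcal% fat diet for 8 weeks, then randomized by body weight and fed glucose. Dosed orally once daily for 6 weeks in vehicle of 0.5% microcrystalline cellulose plus 1.6% lactose. Groups: high-fat vehicle, metformin 250 mg/kg positive control, chow-fed vehicle. Body weight and food intake recorded daily.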

Data set [11] deals with Mus musculus. Nature of the data set: Antidiabetic activity in C57BLKS/J-db/db mouse assessed as alleviation of glucose tolerance at 50 mg/kg/day, po for 3 weeks measured after 90 mins by intraperitoneal glucose tolerance test. The class given is functional, organism-based. Put shortly:
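Male and female C57BLKS/J-db/db mice, randomized at 6 weeks of age by body weight and fed glucose, were gavaged once daily in vehicle (0.5% microcrystalline cellulose, 1.6% lactose). For ipGTT, D-glucose was given at 2 g/kg ip, and blood glucose was read by glucometer at 0, 15, 30, 60, 90 and 120 min.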

Data set [12] has as its system Mus musculus. Nature of the data set: Toxicity in C57BLKS/J-db/db mouse assessed as change in liver to body weight ratio at 50 mg/kg/day, po for 6 weeks. Type of data set: organism-based. The arrangement: route oral. The settings on record: in vivo, 1008 h. Put shortly: as §1
For data set [13], the system named is Mus musculus. Nature of the data set: Antidiabetic activity in high fat diet-fed C57BL/6J mouse assessed as increase in glucose tolerance at 15 mg/kg/day, po for 4 weeks measured after 30 mins by intraperitoneal glucose tolerance test. The class given is functional, organism-based. Put shortly: as §3
The test system of data set [14] is Mus musculus. Nature of the data set: Toxicity in C57BLKS/J-db/db mouse assessed as change in body weight at 50 mg/kg/day, po for 6 weeks. Type of data set: organism-based. More on the design: route oral. The settings on record: in vivo, 1008 h. An outline of the steps: as §1
Data set [15] concerns Mus musculus. Nature of the data set: Antiobese activity in C57BLKS/J-db/db mouse assessed as decrease in plasma triglyceride level at 50 mg/kg/day, po […]. The arrangement: scale not given: the % may be the effect or the level left. The class given is functional. An outline of the steps: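 db/db mice were gavaged once daily in 0.5% microcrystalline cellulose/1.6% lactose vehicle for 6 weeks and killed after the final dose. Plasma triglycerides were measured with a colorimetric triglyceride assay kit.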

With `COc1ccc2c(c1OC)C(C)(C)[N+]1=C(C2)c2cc3c(cc2CC1)OCO3.[Cl-]` [8,8-dimethyldihydroberberine], the Activity result was “Non-toxic” in the data set with Mus musculus [1]; “Dose-dependent effect” in the data set with L6 [2]; 84% in the data set with L6 [3]; 48% in the data set with L6 [6]; 28% in the data set with L6 [8]; “Non-toxic” in the data set on Mus musculus [10]. The Activity entry was “Non-toxic” in the data set on Mus musculus [12], “Non-toxic” in the data set on Mus musculus [14] and 38% in the data set on Mus musculus [15]. Moreover, the outcome in the data set with Mus musculus [4], in the data set with Mus musculus [7], in the data set on Mus musculus [11] and in the data set with Mus musculus [13] was Active. This compound also yielded a solubility in data set [5] of 81 mg/mL. In data set [9], this compound had a bioavailability of 10%.
